ChEMBL document CHEMBL3352487, “Synthesis, antibacterial activity, and biological evaluation of formyl hydroxyamino derivatives as novel potent peptide deformylase inhibitors against drug-resistant bacteria” (Eur J Med Chem, 2014)
≈ marks a conversion by molar mass, not a printed value.

What was measured:
Format in all cases: functional
Escherichia coli [1] = assay: Antimicrobial activity against Escherichia coli isolate 1 after 24 hrs by broth microdilution method; details: isolate 1, 24 h
Outline: (§1)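 Broth microdilution following NCCLS M7-A4; ATCC strains and clinical isolates from a provincial hospital.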

[2] = system: Staphylococcus epidermidis; assay: Antimicrobial activity against Staphylococcus epidermidis after 24 hrs by broth microdilution method; outline: as §1
Escherichia coli [3] = assay: Antimicrobial activity against Escherichia coli isolate 2 after 24 hrs by broth microdilution method; details: isolate 2, 24 h; outline: as §1
Staphylococcus aureus [4] = assay: Antimicrobial activity against methicillin-susceptible Staphylococcus aureus after 24 hrs by broth microdilution method; outline: as §1
Staphylococcus aureus [5] = assay: Antimicrobial activity against Staphylococcus aureus after 24 hrs by broth microdilution method; outline: as §1
Staphylococcus aureus [6] = assay: Antimicrobial activity against methicillin-resistant Staphylococcus aureus after 24 hrs by broth microdilution method
Outline: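 Broth microdilution following NCCLS M7-A4, using ATCC strains and clinical isolates from a provincial hospital.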

Row | Structure (SMILES) | MIC (Escherichia coli [1]) [µg/mL] | MIC [2] [µg/mL] | MIC (Escherichia coli [3]) [µg/mL] | MIC (Staphylococcus aureus [4]) [µg/mL] | MIC (Staphylococcus aureus [5]) [µg/mL] | MIC (Staphylococcus aureus [6]) [µg/mL]
1 | CCCC[C@H](CN(O)C=O)C(=O)N1CC=C[C@H]1C(=O)Nc1ccccn1 | > 64 | 0.5 (≈ 1.39 µM) | 32 (≈ 88.8 µM) | 1 (≈ 2.77 µM) | 0.125 (≈ 0.347 µM) | 0.125 (≈ 0.347 µM)
2 | CCCC[C@H](CN(O)C=O)C(=O)N1CC=C[C@H]1C(=O)N1CCOCC1 | > 64 | > 64 | > 64 | > 64 | > 64 | 32 (≈ 90.5 µM)
3 | CCCC[C@H](CN(O)C=O)C(=O)N1CC=C[C@H]1C(=O)NC1CC1 | 64 (≈ 198 µM) | 4 (≈ 12.4 µM) | 32 (≈ 99 µM) | 32 (≈ 99 µM) | 64 (≈ 198 µM) | 2 (≈ 6.18 µM)
4 | CCCC[C@H](CN(O)C=O)C(=O)N1CC=C[C@H]1C(=O)Nc1ccc(Cl)cc1 | > 64 | 4 (≈ 10.2 µM) | > 64 | 2 (≈ 5.08 µM) | 8 (≈ 20.3 µM) | 1 (≈ 2.54 µM)
5 | CCCC[C@H](CN(O)C=O)C(=O)N1CC=C[C@H]1C(=O)Nc1ccccc1Br | > 64 | 8 (≈ 18.3 µM) | > 64 | 4 (≈ 9.13 µM) | 32 (≈ 73 µM) | 1 (≈ 2.28 µM)
6 | CCCC[C@H](CN(O)C=O)C(=O)N1CC=C[C@H]1C(=O)Nc1cccc(Br)c1 | 64 (≈ 146 µM) | 1 (≈ 2.28 µM) | 16 (≈ 36.5 µM) | 1 (≈ 2.28 µM) | 8 (≈ 18.3 µM) | 0.125 (≈ 0.285 µM)
7 | CCCC[C@H](CN(O)C=O)C(=O)N1CC=C[C@H]1C(=O)Nc1ccc(Br)cc1 | > 64 | 2 (≈ 4.56 µM) | > 64 | 1 (≈ 2.28 µM) | 4 (≈ 9.13 µM) | 0.5 (≈ 1.14 µM)
8 | CCCC[C@H](CN(O)C=O)C(=O)N1CC=C[C@H]1C(=O)Nc1ccccc1Cl | > 64 | 1 (≈ 2.54 µM) | 64 (≈ 162 µM) | 2 (≈ 5.08 µM) | 0.5 (≈ 1.27 µM) | 0.25 (≈ 0.635 µM)
9 | CCCC[C@H](CN(O)C=O)C(=O)N1CC=C[C@H]1C(=O)Nc1ccc(F)cc1 | > 64 | 4 (≈ 10.6 µM) | 64 (≈ 170 µM) | 2 (≈ 5.3 µM) | 2 (≈ 5.3 µM) | 1 (≈ 2.65 µM)
10 | CCCC[C@H](CN(O)C=O)C(=O)N1CC=C[C@H]1C(=O)Nc1ccc([N+](=O)[O-])cc1 | > 64 | 0.5 (≈ 1.24 µM) | 32 (≈ 79.1 µM) | 2 (≈ 4.95 µM) | 0.5 (≈ 1.24 µM) | 0.5 (≈ 1.24 µM)
11 | CCCC[C@H](CN(O)C=O)C(=O)N1CC=C[C@H]1C(=O)Nc1ccc(OC)cc1 | > 64 | 2 (≈ 5.14 µM) | > 64 | 2 (≈ 5.14 µM) | 0.5 (≈ 1.28 µM) | 1 (≈ 2.57 µM)
12 | CCCC[C@H](CN(O)C=O)C(=O)N1CC=C[C@H]1C(=O)N[C@@H](C)c1ccccc1 | > 64 | 8 (≈ 20.6 µM) | > 64 | 16 (≈ 41.3 µM) | 4 (≈ 10.3 µM) | 8 (≈ 20.6 µM)
13 | CCCC[C@H](CN(O)C=O)C(=O)N1CC=C[C@H]1C(=O)N[C@H](C)c1ccccc1 | > 64 | 4 (≈ 10.3 µM) | > 64 | 16 (≈ 41.3 µM) | 4 (≈ 10.3 µM) | 2 (≈ 5.16 µM)
14 | CCCC[C@H](CN(O)C=O)C(=O)N1CC=C[C@H]1C(=O)Nc1ccccc1 | > 64 | 2 (≈ 5.56 µM) | 64 (≈ 178 µM) | 8 (≈ 22.3 µM) | 4 (≈ 11.1 µM) | 1 (≈ 2.78 µM)
15 | O=CN(O)C[C@@H](CC1CCCC1)C(=O)N1CC=C[C@H]1C(=O)N1CCOCC1 | > 64 | 64 (≈ 169 µM) | > 64 | 64 (≈ 169 µM) | 64 (≈ 169 µM) | 32 (≈ 84.3 µM)
16 | C[C@H](NC(=O)[C@@H]1C=CCN1C(=O)[C@H](CC1CCCC1)CN(O)C=O)c1ccccc1 | > 64 | 8 (≈ 19.3 µM) | > 64 | 16 (≈ 38.7 µM) | 4 (≈ 9.67 µM) | 4 (≈ 9.67 µM)
17 | CN[C@H](CC(C)C)C(=O)N[C@H]1C(=O)N[C@@H](CC(N)=O)C(=O)N[C@H]2C(=O)N[C@H]3C(=O)N[C@H](C(=O)N[C@H](C(=O)O)c4cc(O)cc(O)c4-c4cc3ccc4O)[C@H](O)c3ccc(c(Cl)c3)Oc3cc2cc(c3O[C@@H]2O[C@H](CO)[C@@H](O)[C@H](O)[C@H]2O[C@H]2C[C@](C)(N)[C@H](O)[C@H](C)O2)Oc2ccc(cc2Cl)[C@H]1O [VANCOMYCIN] | > 64 | – | > 64 | – | – | –
